GalR3 antagonist: blocks the human galanin receptor 3; HEK293 GalR3-CNG cAMP membrane potential fluorescence; galR3 body fused to GalR1 C-terminus; AID 651719; actives 0.44% (n = 360,000); inhibition, % at 3 µM; O60755;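 active = inhibition above the screen-wide average plus 3 SD, cut at about 13% in these data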;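 also: forskolin and galanin both at EC90 stimulate the cells; cAMP rise reported by CNG channel membrane potential dye signal; 0% = forskolin plus galanin with DMSO and 100% = forskolin alone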
Target sequence (O60755 1-299 limits assumed): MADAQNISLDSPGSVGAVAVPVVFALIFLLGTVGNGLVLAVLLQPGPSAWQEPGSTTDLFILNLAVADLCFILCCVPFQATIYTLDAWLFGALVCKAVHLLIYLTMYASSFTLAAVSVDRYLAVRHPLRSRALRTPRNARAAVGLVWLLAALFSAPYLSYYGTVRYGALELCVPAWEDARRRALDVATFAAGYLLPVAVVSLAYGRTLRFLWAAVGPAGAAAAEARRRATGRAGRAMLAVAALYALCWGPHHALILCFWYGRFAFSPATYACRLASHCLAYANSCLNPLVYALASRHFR
OX1R antag-1: human HCRTR1 antagonism; actives 0.43% (n = 330,000); CHO/OX1R cells, Fluo-8 calcium fluorescence, orexin A; AID 434989; inhibition, % at 5 µM; O43613;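 active = inhibition above its plate's threshold, mean inhibition of all tested compounds on the plate plus 3 SD, cut at about 37% in these data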;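 also: 0% = orexin A challenge wells and 100% = SB-334867-A antagonist wells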
Target sequence (O43613 whole entry, looked up): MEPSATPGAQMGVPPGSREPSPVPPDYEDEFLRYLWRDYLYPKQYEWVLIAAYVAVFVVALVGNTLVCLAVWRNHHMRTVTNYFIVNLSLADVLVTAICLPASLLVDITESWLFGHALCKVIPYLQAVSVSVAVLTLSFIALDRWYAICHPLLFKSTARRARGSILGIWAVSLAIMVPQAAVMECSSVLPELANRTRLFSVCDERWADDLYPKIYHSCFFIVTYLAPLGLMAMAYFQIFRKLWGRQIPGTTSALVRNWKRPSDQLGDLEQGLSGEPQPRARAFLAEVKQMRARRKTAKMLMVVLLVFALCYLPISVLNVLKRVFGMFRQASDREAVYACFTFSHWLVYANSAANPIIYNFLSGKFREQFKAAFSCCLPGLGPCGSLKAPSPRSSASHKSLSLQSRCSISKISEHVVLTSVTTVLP
OX1R antag-2: OX1R (human) antagonism; actives 1.8% (n = 330,000); OX1R-expressing cells, FRET antagonist read-out; inhibition, % at 6.6 µM; O43613; in the data active = inhibition mostly above about 38%, no sharp cut-off; inactive = mostly below about 40%;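 also: 0% = agonist challenge alone and 100% = reference antagonist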
TAAR1 antagonist: antagonists of human TAAR1; Q96RJ0; CHO RD-HGA16 TAAR1, Fluo-8 calcium fluorescence, antagonist; inhibition, % at 3 µM; actives 1.5% (n = 360,000);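 active = inhibition above a per-plate cutoff, the mean inhibition of test compounds on that plate plus 3 SD, cut at about 49% in these data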;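 also: 0% = DMSO plus EC80 beta-PEA response and 100% = DMSO alone without agonist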
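Test system: hTAAR1-expressing CHO RD-HGA16 cells, Gα16-coupled; Probe or stimulus: EC80 β-phenethylamine stimulus; Compound dosing: single nominal final test compound concentration of 3 µM; Timing: 140 s kinetic read after compound, 140 s after agonist; Signal: Fluo-8 calcium-sensitive fluorescence; Measure: % inhibition of agonist calcium response; Controls: DMSO and EC80 PEA controls.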
TAAR1 agonist: agonists of human TAAR1. actives 0.99% (n = 360,000). CHO RD-HGA16 TAAR1, Fluo-8 calcium fluorescence; vehicle wells 0%, saturating PEA agonist 100%. Q96RJ0. activation, % at 3 µM;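 active = activation above the mean activation of all test compounds in the run plus 3 SD, cut at about 38% in these data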
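Signal – calcium-sensitive Fluo-8 signal, excitation 470-495, emission 515-575 nm · System – RD-HGA16 (CHO) cells co-expressing Gα16 and hTAAR1 · Incubation – 17-24 h seeding, 75 min 37 °C dye, 30 min RT · Compound dosing – 3 µM single concentration · Repeats – no replicates (n 1)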
CHO parental Ca: signal in parental CHO cells, OX1R antagonist counter-screen; parental CHO-K1, ATP-induced calcium, Fluo-8 fluorescence; inhibition, % at 5.6 µM; actives 0.63% (n = 330,000);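 active = inhibition above that plate's mean sample inhibition plus 3 SD, cut at about 26% in these data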;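 also: 0% = ATP-challenged DMSO wells and 100% = DMSO wells without ATP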
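material = parental CHO cells | also added = ATP as calcium-mobilizing challenge | dosing = single point at 5.6 µM | detection = intracellular calcium via Fluo-8 no-wash fluorescent dye | read-out = % inhibition | benchmarks = low control ATP plus DMSO, high control DMSO only | repeats = one well per compound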
TAAR1 ag conf: human TAAR1 agonism, confirmed; shares compounds with TAAR1 agonist; CHO RD-HGA16 TAAR1, Fluo-8 calcium fluorescence; scaled: DMSO 0%, maximal phenethylamine 100%; activation, % at 3 µM; actives 82% (n = 2,400); AID 651783;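 active = activation above a cutoff set at the run's mean compound activation plus 3 SD, cut at about 39% in these data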
Ga16 ag counter: counter-screen for TAAR1 agonists: nonselective agonists in parental cells. shares compounds with TAAR1 agonist. CHO-Ga16 parental, Fluo-8 calcium fluorescence; normalized to maximal ATP response, DMSO zero. AID 651787. actives 50% (n = 2,400). activation, % at 3 µM;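 active = activation above the run cutoff, the mean activation over all tested wells plus 3 SD, cut at about 12% in these data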;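 also: 0% = DMSO wells and 100% = maximal ATP response on the peak over basal ratio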
TAAR1 desens: counter-screen for human TAAR1 agonists: agonists that desensitize TAAR1. actives 46% (n = 2,400). inhibition, % at 3 µM. AID 651951. shares compounds with TAAR1 agonist. CHO RD-HGA16 hTAAR1, Fluo-8 calcium, beta-PEA response inhibition;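 active = inhibition above the run cutoff, the mean inhibition of all test compounds plus 3 SD, cut at about 49% in these data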;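 also: beta-PEA stimulus applied at its EC80; loss of beta-PEA calcium signal after compound pretreatment read as receptor desensitization; 0% = DMSO with beta-PEA at EC80 and 100% = DMSO alone without agonist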
Ga16 nonsel ant: nonselective Ga16 antagonist in TAAR1 agonist counter-screen | shares compounds with TAAR1 agonist | CHO-Ga16 ATP-induced calcium, Fluo-8 fluorescence | inhibition, % at 3 µM | actives 39% (n = 2,400);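 active = inhibition above the plate's mean compound inhibition plus 3 SD, computed per plate, cut at about 22% in these data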;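 also: 0% = EC80 ATP with DMSO and 100% = DMSO wells without ATP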
* hit, by the source's call. Compounds with a hit are over-represented: about 4.3% of the library has one in this group of screens.

CCCCC(=O)N(C)c1c(C)nc2ccc(C(=O)Nc3cccc(OC)c3)cn12 was read as GalR3 antagonist 1.6, TAAR1 antagonist -16.0 and TAAR1 agonist 3.0.
`Cn1c(=O)c(NC2CCCCC2)c2c3c(cccc31)C(=O)c1ccccc1-2` gave GalR3 antagonist -7.5, TAAR1 antagonist 66.5*, TAAR1 agonist 87.2*, TAAR1 ag conf 120.0*, Ga16 ag counter 124.3*, TAAR1 desens 77.9* and Ga16 nonsel ant 82.6*.
`CC1CCCN(CCC(=O)c2ccccc2)C1` (configuration not stated) gave GalR3 antagonist -0.4, TAAR1 antagonist 25.3, TAAR1 agonist 71.9*, TAAR1 ag conf 85.2*, Ga16 ag counter 4.2, TAAR1 desens 39.5 and Ga16 nonsel ant 4.9.
`Cn1c(NCCc2ccccc2)cc(=O)n(C)c1=O` gave GalR3 antagonist 3.8, OX1R antag-1 -1.5, OX1R antag-2 4.3, CHO parental Ca -5.8, Ga16 ag counter -0.5 and Ga16 nonsel ant 11.1.
Screening CCOc1ccc(-c2cc(C(=O)N3CCN(C)CC3)c3ccccc3n2)cc1 returned GalR3 antagonist -2.2, OX1R antag-1 -17.8, OX1R antag-2 9.6, TAAR1 antagonist 15.6, TAAR1 agonist 11.7 and CHO parental Ca -21.6.
Screening C=CCOC(=O)CCC(=O)Nc1cccc2ccccc12 returned GalR3 antagonist 3.6, OX1R antag-1 -16.6, OX1R antag-2 3.8, TAAR1 antagonist -21.3, TAAR1 agonist 3.4 and CHO parental Ca -21.2.
Screening CCN1C[C@@H]2[C@@H]3C(=O)N(Cc4ccccc4)C(=O)[C@@H]3[C@](C)(C(=O)OC)N2C1=NC returned OX1R antag-1 -5.1, OX1R antag-2 4.7 and CHO parental Ca -8.9.
c1ccc2c(Cn3ccnc3)c[nH]c2c1 was read as GalR3 antagonist -2.6, OX1R antag-1 -4.7, OX1R antag-2 4.0, TAAR1 antagonist 12.9, TAAR1 agonist 54.2*, CHO parental Ca 3.2, TAAR1 ag conf 71.0*, Ga16 ag counter 4.1, TAAR1 desens 35.9 and Ga16 nonsel ant 6.7.
COc1cccc2c(=O)n(CC(=O)Nc3cccc(F)c3)ccc12 was read as GalR3 antagonist 1.5, OX1R antag-1 1.4, OX1R antag-2 11.2, TAAR1 antagonist 25.7, TAAR1 agonist 60.8*, CHO parental Ca -10.1, TAAR1 ag conf 45.9*, Ga16 ag counter 40.1*, TAAR1 desens 16.0 and Ga16 nonsel ant 11.5.
Screening CCN(CC)c1ccc(/C=C2/SC(=O)N(C(C)C)C2=O)o1 returned GalR3 antagonist -8.5, TAAR1 antagonist 54.0*, TAAR1 agonist 72.7*, TAAR1 ag conf 68.6*, Ga16 ag counter 72.9*, TAAR1 desens 63.8* and Ga16 nonsel ant 67.8*.
Screening CC(=O)c1ccc2c3c(cccc13)C(=O)N(CCc1ccccc1)C2=O returned GalR3 antagonist -4.1, OX1R antag-1 -37.0, OX1R antag-2 12.4, CHO parental Ca -15.2, Ga16 ag counter 2.5 and Ga16 nonsel ant 9.1.
Screening NC(Cc1ccc(Cl)cc1)c1csc(Nc2cc(Oc3ccccc3)ncn2)n1 (configuration not stated) returned GalR3 antagonist -4.1, TAAR1 antagonist 27.8 and TAAR1 agonist 33.6.
For CCOc1ccc2noc3c2c1C(=O)c1ccccc1-3 the results were GalR3 antagonist -1.4, OX1R antag-1 31.9, OX1R antag-2 49.9, TAAR1 antagonist 42.9, TAAR1 agonist 68.5*, CHO parental Ca 28.3, TAAR1 ag conf 26.2, Ga16 ag counter 35.6*, TAAR1 desens 28.5 and Ga16 nonsel ant 40.5*.
`O=C1NC(=S)NC(=O)C1=Cc1ccccc1C(=O)O` gave GalR3 antagonist -2.2, TAAR1 antagonist -0.9 and TAAR1 agonist 0.3.
Screening COc1ccc(-c2nn(-c3ccccc3)cc2/C=N/NC(=O)c2ccc3c(c2)OCO3)cc1 returned OX1R antag-1 -4.9, OX1R antag-2 55.7 and CHO parental Ca 3.3.
`CN(C)CCN(Cc1ccccc1)C(c1ccnc2ccccc12)c1nnnn1-c1ccc2c(c1)OCCO2` (configuration not stated) gave GalR3 antagonist -1.7, TAAR1 antagonist -9.4 and TAAR1 agonist 2.2.
CC(Cc1ccccc1)N/C=C1\CC(=O)NC1=O (configuration not stated) was read as GalR3 antagonist -1.8, OX1R antag-1 -4.0, OX1R antag-2 15.9, TAAR1 antagonist 52.6*, TAAR1 agonist 74.1*, CHO parental Ca -8.6, TAAR1 ag conf 71.7*, Ga16 ag counter -0.5, TAAR1 desens 22.8 and Ga16 nonsel ant 6.5.
`NC(Cc1ccc(F)cc1)c1csc(Nc2cc(Oc3ccccc3)ncn2)n1` (configuration not stated) gave GalR3 antagonist -6.5, TAAR1 antagonist 44.4, TAAR1 agonist 71.2*, TAAR1 ag conf 85.4*, Ga16 ag counter 36.0*, TAAR1 desens 61.4* and Ga16 nonsel ant 43.2*.
Cc1c(Cl)cccc1Nc1nc(NCCO)c2ccccc2n1 was read as GalR3 antagonist 0.8, OX1R antag-1 -24.0, OX1R antag-2 3.0, TAAR1 antagonist 37.1, TAAR1 agonist 49.5*, CHO parental Ca -14.6, TAAR1 ag conf 82.8*, Ga16 ag counter 4.7, TAAR1 desens 83.7* and Ga16 nonsel ant 6.0.
Screening CN1CCN(C2=Cc3cc(Cl)ccc3Sc3cc(F)ccc32)CC1 returned GalR3 antagonist -11.1, OX1R antag-1 2.5, OX1R antag-2 -0.4, TAAR1 antagonist 39.2, TAAR1 agonist 67.1*, CHO parental Ca 8.8, TAAR1 ag conf 89.4*, Ga16 ag counter 45.8*, TAAR1 desens 70.5* and Ga16 nonsel ant 45.5*.

Assay outcomes: PubChem, The Scripps Research Institute Molecular Screening Center
